In ChEMBL document CHEMBL1135657, “Novel dual inhibitors of AChE and MAO derived from hydroxy aminoindan and phenethylamine as potential treatment for Alzheimer's disease” (J Med Chem, 2002):

Experiments:
[1] = molecular target: T1, Amine oxidase [flavin-containing] A (Rattus norvegicus, UniProt P21396); assay: In vitro inhibitory concentration against Monoamine oxidase A of rat brain homogenates; value ranges from 4.3-7.3; format: tissue-based
T1 sequence (P21396 whole entry): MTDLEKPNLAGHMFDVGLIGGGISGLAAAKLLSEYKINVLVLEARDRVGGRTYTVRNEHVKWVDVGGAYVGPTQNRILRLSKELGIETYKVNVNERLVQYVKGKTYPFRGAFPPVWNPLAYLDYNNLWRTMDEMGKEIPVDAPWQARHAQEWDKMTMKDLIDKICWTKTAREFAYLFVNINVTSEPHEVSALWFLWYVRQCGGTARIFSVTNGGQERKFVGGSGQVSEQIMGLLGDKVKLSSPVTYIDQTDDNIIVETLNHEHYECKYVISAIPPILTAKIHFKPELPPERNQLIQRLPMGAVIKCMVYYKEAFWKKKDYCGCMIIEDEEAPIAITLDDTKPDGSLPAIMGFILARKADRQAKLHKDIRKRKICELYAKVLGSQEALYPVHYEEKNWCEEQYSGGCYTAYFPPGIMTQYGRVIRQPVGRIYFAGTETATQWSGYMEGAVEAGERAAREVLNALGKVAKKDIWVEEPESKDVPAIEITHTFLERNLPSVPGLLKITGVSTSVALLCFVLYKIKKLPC

[2] = molecular target: T2, Amine oxidase [flavin-containing] B (Rattus norvegicus, UniProt P19643); assay: In vitro inhibitory concentration against Monoamine oxidase B of rat brain homogenates; format: tissue-based
T2 sequence (P19643 whole entry): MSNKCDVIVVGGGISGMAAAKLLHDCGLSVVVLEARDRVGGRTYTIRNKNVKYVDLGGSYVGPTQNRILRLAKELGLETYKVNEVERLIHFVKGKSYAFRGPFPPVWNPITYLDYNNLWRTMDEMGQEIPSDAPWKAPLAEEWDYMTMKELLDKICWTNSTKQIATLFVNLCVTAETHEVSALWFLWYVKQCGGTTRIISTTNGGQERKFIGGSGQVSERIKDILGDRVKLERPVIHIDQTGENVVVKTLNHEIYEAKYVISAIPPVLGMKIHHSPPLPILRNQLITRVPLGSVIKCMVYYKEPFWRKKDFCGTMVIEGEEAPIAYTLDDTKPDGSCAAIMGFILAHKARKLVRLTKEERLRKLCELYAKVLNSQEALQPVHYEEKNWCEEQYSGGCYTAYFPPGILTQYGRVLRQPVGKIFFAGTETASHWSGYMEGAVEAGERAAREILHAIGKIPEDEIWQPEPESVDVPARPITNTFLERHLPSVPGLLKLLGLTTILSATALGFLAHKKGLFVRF

Butyrylcholinesterase [3] = molecular target: T3, Butyrylcholinesterase (Equus caballus, UniProt Q9N1N9); assay: In vitro inhibitory concentration against Butyrylcholinesterase of horse serum; value ranges from 1.63-2.45
How it was run: (§1)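 Ellman assay followed, with 200 µM butyrylthiocholine as substrate. Runs were in triplicate with four-point dose-response curves. IC50 and fiducial limits came from log concentration versus % inhibition.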

Acetylcholinesterase [4] = molecular target: T4, Acetylcholinesterase (Homo sapiens, UniProt P22303); assay: In vitro inhibitory concentration against purified Acetylcholinesterase of human erythrocytes; value ranges from […]-[…]
[5] = molecular target: T2, Amine oxidase [flavin-containing] B; assay: In vitro inhibitory concentration against Monoamine oxidase B of rat brain homogenates; value ranges from 360-470; format: tissue-based
[6] = molecular target: T1, Amine oxidase [flavin-containing] A; assay: In vitro inhibitory concentration against Monoamine oxidase A of rat brain homogenates; value ranges from 170-340; format: tissue-based
Butyrylcholinesterase [7] = molecular target: T3, Butyrylcholinesterase; assay: In vitro inhibitory concentration against Butyrylcholinesterase of horse serum; value ranges from 6.3-52.4; how it was run: as §1
Acetylcholinesterase [8] = molecular target: T4, Acetylcholinesterase; assay: In vitro inhibitory concentration against purified Acetylcholinesterase of human erythrocytes; value ranges from 6.4-45.9
Acetylcholinesterase [9] = molecular target: T4, Acetylcholinesterase
Butyrylcholinesterase [10] = molecular target: T3, Butyrylcholinesterase; assay: In vitro inhibitory concentration against Butyrylcholinesterase of horse serum; value ranges from 29.6-110; how it was run: as §1
Acetylcholinesterase [11] = molecular target: T4, Acetylcholinesterase; assay: In vitro inhibitory concentration against purified Acetylcholinesterase of human erythrocytes; value ranges from 33.2-96.7
Butyrylcholinesterase [12] = molecular target: T3, Butyrylcholinesterase; assay: In vitro inhibitory concentration against Butyrylcholinesterase of horse serum; value ranges from 6.8-31.2; how it was run: as §1
Acetylcholinesterase [13] = molecular target: T4, Acetylcholinesterase; assay: In vitro inhibitory concentration against purified Acetylcholinesterase of human erythrocytes; value ranges from 5.24-30.8
[14] = molecular target: T2, Amine oxidase [flavin-containing] B; assay: biochemical; format: tissue-based, Brain
[15] = molecular target: T1, Amine oxidase [flavin-containing] A; assay: In vitro inhibitory concentration against Monoamine oxidase A of rat brain homogenates; value ranges from 0.5-3.7; format: tissue-based
Acetylcholinesterase [16] = molecular target: T4, Acetylcholinesterase; assay: In vitro inhibitory concentration against purified Acetylcholinesterase of human erythrocytes; value ranges from 2.8-27.5
[17] = molecular target: T1, Amine oxidase [flavin-containing] A; assay: In vitro inhibitory concentration against Monoamine oxidase A of rat brain homogenates; value ranges from 0.8-1.0; format: tissue-based
[18] = molecular target: T2, Amine oxidase [flavin-containing] B; assay: In vitro inhibitory concentration against Monoamine oxidase B of rat brain homogenates; value ranges from 0.23-0.34; format: tissue-based
[19] = molecular target: T1, Amine oxidase [flavin-containing] A; assay: In vitro inhibitory concentration against Monoamine oxidase A of rat brain homogenates; value ranges from 0.014-0.016; format: tissue-based
[20] = molecular target: T2, Amine oxidase [flavin-containing] B; assay: In vitro inhibitory concentration against Monoamine oxidase B of rat brain homogenates; value ranges from […]; format: tissue-based
How it was run: (§2)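 Rat brain homogenate (in 0.3 M sucrose) as enzyme source; compounds diluted 10⁻²M to 10⁻⁹M in 0.05 M phosphate buffer with 0.15 μM clorgyline; preincubated 60 min at 37 °C, then 10 μM ¹⁴C-phenylethylamine added for 20 min more; stopped with citric acid; metabolites extracted into toluene/ethyl acetate, scintillation counted; activity as % of control, tranylcypromine blank.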

Butyrylcholinesterase [21] = molecular target: T3, Butyrylcholinesterase; assay: In vitro inhibitory concentration against Butyrylcholinesterase of horse serum; value ranges from 1.6-2.4; how it was run: as §1
Acetylcholinesterase [22] = molecular target: T4, Acetylcholinesterase; remark: listed apart in the source
[23] = molecular target: T2, Amine oxidase [flavin-containing] B; assay: In vitro inhibitory concentration against Monoamine oxidase B of rat brain homogenates; value ranges from 0.19-0.44; format: tissue-based; how it was run: as §2
[24] = molecular target: T1, Amine oxidase [flavin-containing] A; assay: In vitro inhibitory concentration against Monoamine oxidase A of rat brain homogenates; value ranges from 315-465; format: tissue-based
[25] = Pseudo-first order rate constant for carbamoylation of ACHE at 400 (uM) concentration; format: ADME
How it was run: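 Pseudo-first-order rate constants kobs measured at 4-5 inhibitor concentrations following Bar-On et al. Apparent bimolecular carbamylation constant ki calculated from these.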

[26] = Pseudo-first order rate constant for carbamoylation of ACHE at 100 (uM) concentration; format: ADME
How it was run: (§3)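 Human erythrocyte AChE, same Ellman conditions: 200 µM […], 60 min preincubation at 37 °C, 0.1 M phosphate pH 7.4. Progressive inhibition followed at 4-5 inhibitor concentrations. Pseudo-first-order k_obs (min⁻¹) derived per concentration; apparent bimolecular carbamylation constant k_i calculated from these.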

[27] = Pseudo-first order rate constant for carbamoylation of ACHE at 50 (uM) concentration; format: ADME; how it was run: as §3
Acetylcholinesterase [28] = molecular target: T4, Acetylcholinesterase; assay: In vitro inhibitory concentration against purified Acetylcholinesterase of human erythrocytes; value ranges from 42.5-45.9
[29] = Pseudo-first order rate constant for carbamoylation of ACHE at 300 (uM) concentration; format: ADME; how it was run: as §3
[30] = molecular target: T2, Amine oxidase [flavin-containing] B; assay: In vitro inhibitory concentration against Monoamine oxidase B of rat brain homogenates; value ranges from 18-59; format: tissue-based
[31] = Bimolecular rate constant for carbamoylation of ACHE; format: ADME
How it was run: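 Human erythrocyte AChE preincubated with inhibitor at 37 °C in 0.1 M phosphate buffer, pH 7.4, under Ellman conditions with 200 µM […]. Pseudo-first-order rate constants (k_obs) for progressive inhibition were obtained at 4-5 inhibitor concentrations. The apparent bimolecular carbamylation constant k_i was calculated from these.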

[32] = molecular target: T1, Amine oxidase [flavin-containing] A; assay: In vitro inhibitory concentration against Monoamine oxidase A of rat brain homogenates; value ranges from 110-520; format: tissue-based
[33] = molecular target: T2, Amine oxidase [flavin-containing] B; assay: In vitro inhibitory concentration against Monoamine oxidase B of rat brain homogenates; value ranges from 4.8-6.9; format: tissue-based
Acetylcholinesterase [34] = molecular target: T4, Acetylcholinesterase; assay: In vitro inhibitory concentration against purified Acetylcholinesterase of human erythrocytes; value ranges from 0.32-0.98
Butyrylcholinesterase [35] = molecular target: T3, Butyrylcholinesterase; assay: In vitro inhibitory concentration against Butyrylcholinesterase of horse serum; value ranges from 1.00-1.20; how it was run: as §1
[36] = molecular target: T1, Amine oxidase [flavin-containing] A; assay: In vitro inhibitory concentration against Monoamine oxidase A of rat brain homogenates; value ranges from 6.3-7.7; format: tissue-based
Acetylcholinesterase [37] = molecular target: T4, Acetylcholinesterase; assay: In vitro inhibitory concentration against purified Acetylcholinesterase of human erythrocytes; value ranges from 2.2-6.9
[38] = molecular target: T1, Amine oxidase [flavin-containing] A; assay: In vitro inhibitory concentration against Monoamine oxidase A of rat brain homogenates; value ranges from 14-24; format: tissue-based
[39] = molecular target: T2, Amine oxidase [flavin-containing] B; assay: In vitro inhibitory concentration against Monoamine oxidase B of rat brain homogenates; value ranges from 0.18-0.30; format: tissue-based; how it was run: as §2
[40] = molecular target: T1, Amine oxidase [flavin-containing] A; assay: In vitro inhibitory concentration against Monoamine oxidase A of rat brain homogenates; value ranges from 60-150; format: tissue-based
Acetylcholinesterase [41] = molecular target: T4, Acetylcholinesterase; assay: In vitro inhibitory concentration against purified Acetylcholinesterase of human erythrocytes; value ranges from 0.18-0.44
Butyrylcholinesterase [42] = molecular target: T3, Butyrylcholinesterase; assay: In vitro inhibitory concentration against Butyrylcholinesterase of horse serum; value ranges from 5.02-12.2; how it was run: as §1
Acetylcholinesterase [43] = molecular target: T4, Acetylcholinesterase; assay: In vitro inhibitory concentration against purified Acetylcholinesterase of human erythrocytes; value ranges from 7.81-39.2

T3 sequence (Q9N1N9 whole entry): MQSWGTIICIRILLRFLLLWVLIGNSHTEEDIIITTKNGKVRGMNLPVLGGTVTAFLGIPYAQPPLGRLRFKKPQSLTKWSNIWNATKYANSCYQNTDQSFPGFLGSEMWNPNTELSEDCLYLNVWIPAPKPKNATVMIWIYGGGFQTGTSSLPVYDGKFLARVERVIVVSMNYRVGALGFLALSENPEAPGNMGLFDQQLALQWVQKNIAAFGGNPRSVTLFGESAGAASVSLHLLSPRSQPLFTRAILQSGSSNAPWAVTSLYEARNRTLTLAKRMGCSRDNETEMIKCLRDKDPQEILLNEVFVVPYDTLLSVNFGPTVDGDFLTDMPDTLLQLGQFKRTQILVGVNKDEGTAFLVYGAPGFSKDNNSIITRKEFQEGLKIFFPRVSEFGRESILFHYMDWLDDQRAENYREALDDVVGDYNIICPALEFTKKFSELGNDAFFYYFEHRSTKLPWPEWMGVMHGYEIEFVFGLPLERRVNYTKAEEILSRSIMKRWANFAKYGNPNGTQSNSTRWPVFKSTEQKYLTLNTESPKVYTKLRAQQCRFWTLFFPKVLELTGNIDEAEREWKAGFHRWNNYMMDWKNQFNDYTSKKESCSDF
T4 sequence (P22303 whole entry): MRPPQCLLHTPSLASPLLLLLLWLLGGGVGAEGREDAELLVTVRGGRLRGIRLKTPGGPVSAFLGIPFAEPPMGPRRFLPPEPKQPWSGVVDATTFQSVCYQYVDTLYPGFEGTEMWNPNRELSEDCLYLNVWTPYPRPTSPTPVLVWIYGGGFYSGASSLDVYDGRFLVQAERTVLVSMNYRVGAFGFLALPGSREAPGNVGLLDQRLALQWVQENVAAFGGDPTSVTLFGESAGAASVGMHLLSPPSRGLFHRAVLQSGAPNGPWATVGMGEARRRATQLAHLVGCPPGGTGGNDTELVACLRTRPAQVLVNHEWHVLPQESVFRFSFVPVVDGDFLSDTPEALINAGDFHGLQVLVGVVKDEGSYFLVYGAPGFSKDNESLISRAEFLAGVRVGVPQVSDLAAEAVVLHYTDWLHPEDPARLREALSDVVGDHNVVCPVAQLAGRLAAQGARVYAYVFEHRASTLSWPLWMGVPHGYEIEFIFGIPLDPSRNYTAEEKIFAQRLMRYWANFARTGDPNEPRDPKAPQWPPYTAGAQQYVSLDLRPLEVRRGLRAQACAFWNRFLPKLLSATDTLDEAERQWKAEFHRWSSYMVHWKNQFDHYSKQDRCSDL

CCN(C)C(=O)Oc1ccc2c(c1)[C@H](N)CC2
IC50 [1]: 5.6 µM | IC50 [2]: > 1000 µM | IC50 (Butyrylcholinesterase [3]): 1.96 µM | IC50 (Acetylcholinesterase [4]): 6.14 µM

C#CCNC1CCc2ccc(OC(=O)N(C)CCC)cc21 (stereo not given)
IC50 [5]: 410 µM | IC50 [6]: 240 µM | IC50 (Butyrylcholinesterase [7]): 14.8 µM | IC50 (Acetylcholinesterase [8]): 14.6 µM

C#CCNC1CCc2ccc(OC(=O)N(C)CCCC)cc21 (stereo not given)
IC50 (Acetylcholinesterase [9]): 11.3 µM | IC50 (Butyrylcholinesterase [10]): 53.7 µM

C#CCNC1CCc2cccc(OC(=O)N(C)CCC)c21 (stereo not given)
IC50 (Acetylcholinesterase [11]): 45.8 µM

C#CCN[C@@H]1CCc2ccc(OC(=O)N(C)CCC)cc21
IC50 (Butyrylcholinesterase [12]): 14.9 µM | IC50 (Acetylcholinesterase [13]): 10.8 µM

C#CCN(C)CCc1cccc(O)c1
IC50 [14]: 6.4 µM | IC50 [15]: 1.3 µM

C#CCN(C)[C@@H](C)Cc1cccc(OC(=O)N(C)C2CCCCC2)c1
IC50 (Acetylcholinesterase [16]): 6.3 µM | IC50 [17]: 1.1 µM | IC50 [18]: 0.28 µM

C#CCN(C)C1CCc2ccc(O)cc21 (stereo not given)
IC50 [19]: 0.015 µM | IC50 [20]: 0.03 µM

C#CCNCCc1cccc(OC(=O)N(C)CCC)c1
IC50 (Butyrylcholinesterase [21]): 1.9 µM | IC50 (Acetylcholinesterase [22]): 15.4 µM | IC50 [23]: 0.29 µM

C#CCNC1CCc2c(Cl)cc(OC(=O)N(C)CCC)cc21.Cl (stereo not given)
IC50 [24]: 375 µM | K obs [25]: 38 min⁻¹ | K obs [26]: 22 min⁻¹ | K obs [27]: 17 min⁻¹ | IC50 (Acetylcholinesterase [28]): 43.9 µM | K obs [29]: 34 min⁻¹ | IC50 [30]: 32 µM | Bimolecular carbamoylation rate constant (ki) [31]: 0.983 M⁻¹ s⁻¹

CCCN(C)C(=O)Oc1cccc(CCN)c1
IC50 [32]: 240 µM | IC50 [2]: > 1000 µM

C#CCNC(C)Cc1cccc(OC(=O)N(C)C)c1 (stereo not given)
IC50 [33]: 5.7 µM | IC50 (Acetylcholinesterase [34]): 0.54 µM | IC50 (Butyrylcholinesterase [35]): 1.09 µM | IC50 [36]: 6.9 µM

C#CCNC(C)Cc1cccc(OC(=O)N(C)C2CCCCC2)c1 (stereo not given)
IC50 (Acetylcholinesterase [37]): 3.6 µM | IC50 [38]: 18 µM | IC50 [39]: 0.23 µM

CN(C)C(=O)Oc1cccc(CCN)c1
IC50 [40]: 95 µM | IC50 (Acetylcholinesterase [41]): 0.23 µM | IC50 [2]: > 1000 µM

C#CCNC1CCc2ccc(OC(=O)N(C)CCCCCC)cc21 (stereo not given)
IC50 (Butyrylcholinesterase [42]): 7.5 µM | IC50 (Acetylcholinesterase [43]): 15.7 µM
